One experiment concerns HSC-2. Kind of experiment: Cytotoxicity against human HSC2 cells after 24 hrs by MTT assay. The class given is functional, cell-based. Conditions: HSC-2, 24 h. In outline: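 HSC-2 monolayers kept in DMEM with 10% heat-inactivated FBS at 37 °C, 5% CO2. Trypsinized cells plated, grown 24 h, PBS-washed, exposed 24 h with or without compound. After PBS wash, 0.2 mg/mL MTT in DMEM/10% FBS for 4 h; cells lysed in DMSO and absorbance taken as relative viable cell number. IC50 reported.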
On the technique in general: Tetrazolium assays rely on reduction of a dye to a coloured formazan, in cell work by metabolically active cells.

The subject of the next experiment is HL-60. Kind of experiment: Cytotoxicity against human HL60 cells after 72 hrs by MTT assay. The class given is functional, cell-based. The settings on record: HL-60, 72 h. In outline:
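HL-60 leukemia cells seeded in 96-well plates, held 24 h at 37 °C in 5% CO2/air, then given sample in EtOH-H2O (1:1) to final 0.1-20 µg/mL; solvent alone for controls. Exposure 72 h, then MTT for 4 h at 37 °C; cells and formazan pelleted, formazan dissolved in DMSO, A550 read. Triplicate; IC50 = concentration cutting viable cell number by 50%.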

SMILES strings stand for the structures. Values after ≈ are worked out from the molar mass of the structure shown.

What is called IC50 is the concentration at which inhibition is half-maximal. The low end stands for higher potency, the high end for lower potency. For `C[C@@H]1O[C@@H](O[C@H]2[C@H](O[C@@H]3C[C@H](O)CC4=CC[C@H]5[C@@H]6C[C@@H]7O[C@]8(C[C@H](O)[C@@H](C)CO8)[C@@H](C)[C@@H]7[C@@]6(C)CC[C@@H]5[C@]43C)OC[C@H](O)[C@@H]2O[C@@H]2OC[C@@H](O)[C@H](O)[C@H]2O)[C@H](O)[C@H](O)[C@H]1O`, the IC50 with HSC-2 is greater than 100 µg/mL; in the experiment on HL-60, greater than 10 µg/mL.

As to `CC(=O)OC[C@H]1O[C@@H](O[C@H]2C[C@H]3[C@@H]4CC[C@H]5C[C@@H](O)C[C@@H](O[C@@H]6O[C@@H](C)[C@H](O)[C@@H](O)[C@H]6O)[C@]5(C)[C@H]4CC[C@]3(C)[C@H]2[C@H](C)[C@@H](O)CCC(C)C)[C@H](O)[C@@H](O)[C@@H]1O`, the IC50 was greater than 100 µg/mL in the experiment on HSC-2 and 5.3 µg/mL (≈ 6.73 µM) in the experiment with HL-60.

Consider `COc1cc(C(=O)OC[C@H]2O[C@@H](O[C@@H]3C[C@H](O)C[C@@H]4CC[C@H]5[C@@H]6C[C@H](O[C@@H]7O[C@H](CO)[C@@H](O)[C@H](O)[C@H]7O)[C@H]([C@H](C)[C@@H](O)CC=C(C)C)[C@@]6(C)CC[C@@H]5[C@]43C)[C@H](O)[C@@H](O)[C@@H]2O)cc(OC)c1OC`, for which the 50% inhibitory concentration (IC50) in the experiment with HSC-2 was greater than 100 µg/mL; in the experiment on HL-60, greater than 10 µg/mL.

`CC(C)CC[C@H](O)[C@@H](C)[C@H]1[C@@H](O[C@@H]2O[C@H](CO)[C@@H](O)[C@H](O)[C@H]2O)C[C@H]2[C@@H]3CC[C@H]4C[C@@H](O)C[C@@H](O[C@@H]5O[C@H](CO)[C@@H](O)[C@H](O)[C@H]5O)[C@]4(C)[C@H]3CC[C@]12C`: the figures for the IC50 in the experiment on HSC-2 and in the experiment on HL-60 were greater than 100 µg/mL and greater than 10 µg/mL, respectively.

For `COc1cc([C@@H]2c3cc4c(cc3[C@@H](O[C@@H]3O[C@@H]5CO[C@@H](C)O[C@H]5[C@H](O)[C@H]3O)[C@H]3COC(=O)[C@H]23)OCO4)cc(OC)c1O` [ETOPOSIDE], the 50% inhibitory concentration (IC50) is 24.4 µg/mL (≈ 41.5 µM) in the experiment with HSC-2 and 0.23 µg/mL (≈ 0.391 µM) in the experiment with HL-60.

`C[C@@H]1CC[C@@]2(OC1)O[C@H]1C[C@H]3[C@@H]4CC=C5C[C@@H](O)C[C@@H](O[C@@H]6OC[C@H](O)[C@H](O)[C@H]6O[C@@H]6O[C@@H](C)[C@H](O)[C@@H](O)[C@H]6O)[C@]5(C)[C@H]4CC[C@]3(C)[C@H]1[C@@H]2C`: the 50% inhibitory concentration (IC50) came to 19.9 µg/mL (≈ 28.1 µM) with HSC-2 and 2.2 µg/mL (≈ 3.1 µM) in the experiment on HL-60.

As for `CC(C)CC[C@H](O)[C@@H](C)[C@H]1[C@@H](O[C@@H]2O[C@H](CO)[C@@H](O)[C@H](O)[C@H]2O)C[C@H]2[C@@H]3CC[C@H]4C[C@@H](O)C[C@@H](O[C@@H]5O[C@@H](C)[C@H](O)[C@@H](O)[C@H]5O)[C@]4(C)[C@H]3CC[C@]12C`, the concentration for half-maximal inhibition (IC50) in the experiment on HSC-2 is greater than 100 µg/mL; in the experiment on HL-60, greater than 10 µg/mL.

Turning to `CC(C)=CC[C@H](O)[C@@H](C)[C@H]1[C@@H](O[C@@H]2O[C@@H](C)[C@H](O)[C@@H](O)[C@H]2O)C[C@H]2[C@@H]3CC[C@H]4C[C@@H](O)C[C@@H](O[C@@H]5O[C@@H](C)[C@H](O)[C@@H](O)[C@H]5O)[C@]4(C)[C@H]3CC[C@]12C`, the IC50 is greater than 100 µg/mL with HSC-2 and greater than 10 µg/mL with HL-60.

In the case of `C[C@@H]1CC[C@@]2(OC1)O[C@H]1C[C@H]3[C@@H]4CC[C@H]5C[C@@H](O)C[C@@H](O[C@@H]6O[C@H](CO)[C@@H](O)[C@H](O)[C@H]6O)[C@]5(C)[C@H]4CC[C@]3(C)[C@H]1[C@@H]2C`, the concentration for half-maximal inhibition (IC50) in the experiment on HSC-2 amounted to 34.6 µg/mL (≈ 58.2 µM); with HL-60 it was 1.6 µg/mL (≈ 2.69 µM).

With `C[C@@H]1O[C@@H](O[C@H]2[C@H](O[C@@H]3C[C@H](O)CC4=CC[C@H]5[C@@H]6C[C@@H]7O[C@]8(C[C@H](O)[C@@H](C)CO8)[C@@H](C)[C@@H]7[C@@]6(C)CC[C@@H]5[C@]43C)OC[C@H](O)[C@@H]2O)[C@H](O)[C@H](O)[C@H]1O`, the IC50 in the experiment with HSC-2 is greater than 100 µg/mL; with HL-60 it was 5.2 µg/mL (≈ 7.17 µM).

Consider `CC(C)=CC[C@H](O)[C@@H](C)[C@H]1[C@@H](O[C@@H]2O[C@@H](C)[C@H](O)[C@@H](O)[C@H]2O)C[C@H]2[C@@H]3CC=C4C[C@@H](O)C[C@@H](O[C@@H]5O[C@@H](C)[C@H](O)[C@@H](O)[C@H]5O)[C@]4(C)[C@H]3CC[C@]12C`, for which the concentration for half-maximal inhibition (IC50) was greater than 100 µg/mL in the experiment on HSC-2 and 5.1 µg/mL (≈ 7.04 µM) with HL-60.

With `CC(=O)OC[C@H]1O[C@@H](O[C@H]2C[C@H]3[C@@H]4CC[C@H]5C[C@@H](O)C[C@@H](O[C@@H]6O[C@@H](C)[C@H](O)[C@@H](O)[C@H]6O)[C@]5(C)[C@H]4CC[C@]3(C)[C@H]2[C@H](C)[C@@H](O)CCC(C)C)[C@H](O)[C@@H](O)[C@@H]1O[C@@H]1OC[C@](O)(CO)[C@H]1O`, the 50% inhibitory concentration (IC50) in the experiment on HSC-2 is greater than 100 µg/mL; with HL-60, greater than 10 µg/mL.

With `COc1cc(C(=O)OC[C@H]2O[C@@H](O[C@@H]3C[C@H](O)C[C@@H]4CC[C@H]5[C@@H]6C[C@H](O[C@@H]7O[C@H](CO)[C@@H](O)[C@H](O)[C@H]7O)[C@H]([C@H](C)[C@@H](O)CCC(C)C)[C@@]6(C)CC[C@@H]5[C@]43C)[C@H](O)[C@@H](O)[C@@H]2O)cc(OC)c1OC`, the IC50 is greater than 100 µg/mL with HSC-2 and 5 µg/mL (≈ 5.23 µM) in the experiment with HL-60.

`C[C@@H]1CC[C@@]2(OC1)O[C@H]1C[C@H]3[C@@H]4CC=C5C[C@@H](O)C[C@@H](O[C@@H]6OC[C@H](O)[C@H](O[C@@H]7OC[C@@H](O)[C@H](O)[C@H]7O)[C@H]6O[C@@H]6O[C@@H](C)[C@H](O)[C@@H](O)[C@H]6O)[C@]5(C)[C@H]4CC[C@]3(C)[C@H]1[C@@H]2C`: the IC50 with HSC-2 was found to be 21.2 µg/mL (≈ 25.2 µM); in the experiment with HL-60, 1.9 µg/mL (≈ 2.26 µM).

Take `CC(C)CC[C@H](O)[C@@H](C)[C@H]1[C@@H](O[C@@H]2O[C@@H](C)[C@H](O)[C@@H](O)[C@H]2O)C[C@H]2[C@@H]3CC=C4C[C@@H](O)C[C@@H](O[C@@H]5O[C@@H](C)[C@H](O)[C@@H](O)[C@H]5O)[C@]4(C)[C@H]3CC[C@]12C`: the half-inhibitory concentration (IC50) in the experiment on HSC-2 was greater than 100 µg/mL; in the experiment on HL-60, greater than 10 µg/mL.

(Values after ChEMBL document CHEMBL1148921, “Steroidal glycosides from the bulbs of Ornithogalum thyrsoides” (J Nat Prod, 2004).)
